Assay results: paper PMC9165588 (European journal of medicinal chemistry, 2022)
“Also recorded” adds a separate entry of the source. Structures can show the parent of a compound that is named as a salt.

Columns and labels:
[1] = target: T1, HAT domain (1195-1673) of human p300 (Homo sapiens, UniProt Q09472); test: p300 HAT inhibition assay; type: biochemical; conditions: for inhibition at 10 µM: read-out: inhibition of p300 HAT at 10 μM; for inhibitory activity against p300 HAT (in words): initial screen at 10 μM
T1 sequence (Q09472 1195-1673): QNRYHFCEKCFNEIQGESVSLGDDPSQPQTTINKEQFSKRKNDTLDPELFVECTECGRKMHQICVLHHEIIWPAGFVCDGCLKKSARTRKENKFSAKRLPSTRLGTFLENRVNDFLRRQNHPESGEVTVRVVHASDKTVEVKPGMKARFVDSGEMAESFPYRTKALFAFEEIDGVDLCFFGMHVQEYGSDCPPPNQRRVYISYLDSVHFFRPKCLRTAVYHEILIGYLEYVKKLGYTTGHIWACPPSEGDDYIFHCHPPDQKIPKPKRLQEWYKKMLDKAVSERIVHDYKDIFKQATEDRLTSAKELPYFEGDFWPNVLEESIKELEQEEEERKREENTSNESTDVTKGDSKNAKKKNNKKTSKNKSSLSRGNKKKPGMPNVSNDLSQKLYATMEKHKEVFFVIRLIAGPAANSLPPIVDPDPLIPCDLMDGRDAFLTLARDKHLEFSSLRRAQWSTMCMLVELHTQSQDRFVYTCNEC

MCF-7 = conditions: read-out: Antiproliferative activity EC50; cited from earlier work
PANC-1 = conditions: read-out: Antiproliferative activity EC50; cited from earlier work
MDA-PANC-28 = conditions: read-out: Antiproliferative activity EC50; cited from earlier work
[2] = target: T2, binding between p300 HAT and histone H4 (Homo sapiens, UniProt Q09472); test: ALPHA assay of p300 HAT-histone H4 peptide binding
T2 sequence (Q09472 1195-1673): T1 sequence (Q09472 1195-1673)

LSD1 [3] = target: T3, LSD1 (Homo sapiens, UniProt O60341); conditions: read-out: IC50 against LSD1; cited from earlier work
Kasumi-1 leukemia cells = test: Western blot of cellular histone H3 lysine acetylation; type: cell-based, human; conditions: Kasumi-1 cells, 12h, 5 and 10 μM
Method in brief: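 Kasumi-1 cells (10⁶ per well) were exposed to test compound at various concentrations for 12 h. Total histones were extracted with a kit, and 2 μg protein was resolved by SDS-PAGE and transferred to PVDF. Blots were probed with antibodies to H3K9Ac, H3K18Ac, H3K27Ac and total H3, then an anti-rabbit IgG secondary.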

Myst3 = Myst3 (Homo sapiens, UniProt Q92794); test: Myst3 HAT inhibition assay; type: biochemical
Method in brief: (§1)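 Radiometric acetyltransfer assay. HAT enzyme (10 nM) was preincubated with test compound for 10 min at 25 °C in 50 mM phosphate buffer, pH 7.0, with 0.01% Brij-35. After 30 min at 25 °C, stopped with 6 N formic acid. Spotted on P81 paper, washed 3× in 50 mM NaHCO₃, scintillation counted.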

LSD1 [4] = target: T3, LSD1; test: LSD1 inhibition; type: biochemical
PCAF = PCAF (Homo sapiens, UniProt Q92831); test: PCAF HAT inhibition assay; type: biochemical
Method in brief: as §1

Chain of Myst3 (Q92794 whole entry): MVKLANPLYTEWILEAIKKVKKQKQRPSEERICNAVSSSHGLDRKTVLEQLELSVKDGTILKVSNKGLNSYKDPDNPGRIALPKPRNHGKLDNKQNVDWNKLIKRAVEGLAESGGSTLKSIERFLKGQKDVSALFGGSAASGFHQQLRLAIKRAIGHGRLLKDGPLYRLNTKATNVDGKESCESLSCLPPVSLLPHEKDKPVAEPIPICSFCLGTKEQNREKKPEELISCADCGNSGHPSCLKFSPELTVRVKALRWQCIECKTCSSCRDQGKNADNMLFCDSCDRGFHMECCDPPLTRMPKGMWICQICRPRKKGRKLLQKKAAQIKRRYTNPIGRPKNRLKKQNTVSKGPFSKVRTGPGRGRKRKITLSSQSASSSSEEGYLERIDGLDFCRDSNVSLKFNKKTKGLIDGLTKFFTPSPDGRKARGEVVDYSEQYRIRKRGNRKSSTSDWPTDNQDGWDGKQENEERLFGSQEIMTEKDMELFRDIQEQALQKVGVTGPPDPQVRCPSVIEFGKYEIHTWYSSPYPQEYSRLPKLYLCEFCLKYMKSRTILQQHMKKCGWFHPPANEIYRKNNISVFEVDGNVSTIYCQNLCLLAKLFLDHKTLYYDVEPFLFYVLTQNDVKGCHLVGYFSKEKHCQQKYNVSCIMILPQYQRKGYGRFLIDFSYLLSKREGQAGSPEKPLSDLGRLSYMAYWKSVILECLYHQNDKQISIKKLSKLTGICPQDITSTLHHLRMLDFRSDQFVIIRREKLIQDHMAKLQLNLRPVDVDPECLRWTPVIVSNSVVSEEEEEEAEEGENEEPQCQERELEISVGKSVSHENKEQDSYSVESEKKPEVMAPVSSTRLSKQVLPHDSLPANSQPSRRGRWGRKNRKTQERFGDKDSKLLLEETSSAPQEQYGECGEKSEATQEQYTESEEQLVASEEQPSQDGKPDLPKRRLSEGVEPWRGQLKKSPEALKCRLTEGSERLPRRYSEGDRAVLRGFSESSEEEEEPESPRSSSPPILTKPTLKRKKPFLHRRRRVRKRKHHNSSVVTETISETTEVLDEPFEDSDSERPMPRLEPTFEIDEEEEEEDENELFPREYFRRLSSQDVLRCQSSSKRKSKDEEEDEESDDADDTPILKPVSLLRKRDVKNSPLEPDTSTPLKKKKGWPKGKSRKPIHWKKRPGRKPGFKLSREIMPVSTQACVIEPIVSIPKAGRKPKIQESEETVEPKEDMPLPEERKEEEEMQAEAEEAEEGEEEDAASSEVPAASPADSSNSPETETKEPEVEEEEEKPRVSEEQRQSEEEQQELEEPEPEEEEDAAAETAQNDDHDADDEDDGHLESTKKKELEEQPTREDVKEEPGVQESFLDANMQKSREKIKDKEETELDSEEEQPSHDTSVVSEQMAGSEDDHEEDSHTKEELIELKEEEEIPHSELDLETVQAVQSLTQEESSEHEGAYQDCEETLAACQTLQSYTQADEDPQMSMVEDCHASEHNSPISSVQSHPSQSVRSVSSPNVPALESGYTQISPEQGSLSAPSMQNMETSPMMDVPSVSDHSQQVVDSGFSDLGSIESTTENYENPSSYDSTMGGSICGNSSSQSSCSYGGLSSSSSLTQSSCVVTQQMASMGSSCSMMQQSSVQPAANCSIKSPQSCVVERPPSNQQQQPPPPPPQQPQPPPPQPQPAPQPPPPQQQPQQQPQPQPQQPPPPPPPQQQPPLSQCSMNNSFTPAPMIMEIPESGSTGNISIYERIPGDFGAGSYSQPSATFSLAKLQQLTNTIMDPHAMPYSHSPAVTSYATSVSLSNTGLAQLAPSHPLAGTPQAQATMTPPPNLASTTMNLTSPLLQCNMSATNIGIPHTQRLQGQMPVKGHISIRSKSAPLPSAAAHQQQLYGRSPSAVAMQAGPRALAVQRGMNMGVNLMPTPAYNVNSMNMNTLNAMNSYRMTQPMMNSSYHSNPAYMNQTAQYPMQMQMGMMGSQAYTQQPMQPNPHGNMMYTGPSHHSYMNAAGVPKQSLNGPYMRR
Chain of PCAF (Q92831 whole entry): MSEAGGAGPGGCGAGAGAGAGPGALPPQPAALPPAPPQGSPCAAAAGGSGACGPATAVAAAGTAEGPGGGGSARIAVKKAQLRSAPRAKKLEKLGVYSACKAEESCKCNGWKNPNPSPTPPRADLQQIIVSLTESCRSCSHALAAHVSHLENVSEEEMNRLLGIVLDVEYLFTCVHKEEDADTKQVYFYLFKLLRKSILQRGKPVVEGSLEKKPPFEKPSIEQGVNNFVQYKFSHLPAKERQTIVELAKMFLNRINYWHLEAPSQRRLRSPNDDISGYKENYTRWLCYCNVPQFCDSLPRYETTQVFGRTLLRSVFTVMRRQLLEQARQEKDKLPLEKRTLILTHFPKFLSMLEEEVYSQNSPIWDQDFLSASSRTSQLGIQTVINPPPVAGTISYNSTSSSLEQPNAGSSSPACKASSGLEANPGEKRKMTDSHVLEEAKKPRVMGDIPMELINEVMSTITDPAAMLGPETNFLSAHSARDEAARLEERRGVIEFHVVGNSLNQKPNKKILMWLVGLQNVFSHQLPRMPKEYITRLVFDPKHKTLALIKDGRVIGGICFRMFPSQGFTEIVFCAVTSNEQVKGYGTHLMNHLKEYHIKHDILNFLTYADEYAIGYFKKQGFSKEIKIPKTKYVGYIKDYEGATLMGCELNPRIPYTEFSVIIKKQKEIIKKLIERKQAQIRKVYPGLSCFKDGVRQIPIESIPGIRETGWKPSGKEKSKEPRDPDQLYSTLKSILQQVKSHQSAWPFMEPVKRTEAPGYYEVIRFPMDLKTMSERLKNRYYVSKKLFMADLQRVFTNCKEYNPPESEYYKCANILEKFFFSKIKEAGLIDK

Structure (SMILES): c1ccc(-c2ccc(-c3ncc(OCC4CCNCC4)nc3-c3ccc(-c4ccccn4)cc3)cc2)nc1 [Compound 30, 5-(Piperidin-4-ylmethoxy)-2,3-bis(4-(pyridin-2-yl)phenyl)pyrazine hydrochloride]
- inhibition at 10 µM [1]: 37 to 39%

Structure (SMILES): N#Cc1ccc(-c2ncc(OCC3CCNCC3)nc2-c2ccc(Br)cc2)cc1 [Compound 23]
- inhibitory activity against p300 HAT (in words) [1]: failed to improve the inhibitory activity

Structure (SMILES): CNC(=O)Nc1ccc2c(c1)CC[C@@]21OC(=O)N(CC(=O)N(Cc2ccc(F)cc2)[C@@H](C)C(F)(F)F)C1=O [Compound A-485]
- EC50 (MCF-7): > 30 µM
- EC50 (PANC-1): > 30 µM
- EC50 (MDA-PANC-28): > 30 µM
- effect on p300 HAT-histone H4 binding (in words) [2]: not significantly inhibited; also recorded: did not affect the p300 HAT-histone H4 interaction

Structure (SMILES): N#Cc1ccc(-c2nc(OCC3CCNCC3)cnc2-c2ccc(Br)cc2)cc1 [Compound 22]
- inhibitory activity against p300 HAT (in words) [1]: failed to improve the inhibitory activity

Structure (SMILES): Cc1ccc(-c2ncc(OCC3CCNCC3)cc2-c2ccc(CO)cc2)cc1 [Compound 2]
- IC50 (LSD1 [3]): > 100 µM

Structure (SMILES): Brc1ccc(-c2ncc(OCC3CCNCC3)nc2-c2ccc(Br)cc2)cc1 [Compound 3]
- effect on p300 HAT-histone H4 binding (in words) [2]: can dose-dependently disrupt the binding
- IC50 (LSD1 [3]): 52.4 µM

Structure (SMILES): CC(=O)NCCOc1cnc(-c2ccc(Br)cc2)c(-c2ccc(Br)cc2)n1 [Compound 10, N-(2-((5,6-bis(4-bromophenyl)pyrazin-2-yl)oxy)ethyl)acetamide hydrochloride]
- inhibitory activity against p300 HAT (in words) [1]: inactive

Structure (SMILES): c1ccc(-c2cc(OCC3CCNCC3)cnc2-c2ccccc2)cc1 [Compound 1, 5,6-diphenyl-3-(piperidin-4-ylmethoxy)pyridine]
- IC50 (LSD1 [3]): > 100 µM

Structure (SMILES): CNCCOc1cnc(-c2ccc(Br)cc2)c(-c2ccc(Br)cc2)n1 [Compound 9, 2-((5,6-bis(4-bromophenyl)pyrazin-2-yl)oxy)-N-methylethan-1-amine hydrochloride]
- inhibitory activity against p300 HAT (in words) [1]: weak inhibitors

Structure (SMILES): NCc1ccc(-c2ncc(OCC3CCNCC3)nc2-c2ccc(CN)cc2)cc1 [Compound 27, ((5-(Piperidin-4-ylmethoxy)pyrazine-2,3-diyl)bis(4,1-phenylene))dimethanamine Hydrochloride]
- activity enhancement against p300 HAT compared to compound 3 ([1]; relative to compound 3): ~ 2 fold
- acetylation of H3K9 in cells (Kasumi-1 leukemia cells): dose-dependently inhibit
- acetylation of H3K18 in cells (Kasumi-1 leukemia cells): not significantly affected
- acetylation of H3K27 in cells (Kasumi-1 leukemia cells): dose-dependently inhibit

Structure (SMILES): c1cc(-c2ccc(-c3ncc(OCC4CCNCC4)nc3-c3ccc(-c4ccncc4)cc3)cc2)ccn1 [Compound 31, 5-(Piperidin-4-ylmethoxy)-2,3-bis(4-(pyridin-4-yl)phenyl)pyrazine hydrochloride]
- inhibition at 10 µM [1]: 37 to 39%

Structure (SMILES): NCCCOc1cnc(-c2ccc(Br)cc2)c(-c2ccc(Br)cc2)n1 [Compound 6, 3-((5,6-bis(4-bromophenyl)pyrazin-2-yl)oxy)propan-1-amine hydrochloride]
- effect on p300 HAT-histone H4 binding (in words) [2]: not significantly inhibited
- disruption of p300 HAT-histone H4 binding at 100 μM (in words) ([2]; 100 μM): did not significantly disrupt the binding
- acetylation of H3K9 in cells (Kasumi-1 leukemia cells): did not significantly reduce
- acetylation of H3K18 in cells (Kasumi-1 leukemia cells): did not significantly reduce
- acetylation of H3K27 in cells (Kasumi-1 leukemia cells): did not significantly reduce

Structure (SMILES): c1cc(-c2ccc(-c3ncc(OCC4CCNCC4)nc3-c3ccc(-c4ccoc4)cc3)cc2)co1 [Compound 29, 2,3-bis(4-(Furan-3-yl)phenyl)-5-(piperidin-4-ylmethoxy)pyrazine hydrochloride]
- inhibition of Myst3 activity at 100 μM (in words) (Myst3): did not significantly inhibit
- mode of inhibition against cofactor Ac-CoA ([1]; IC50 versus Ac-CoA 1 - 50 μM): likely non-competitive against the enzyme cofactor Ac-CoA
- mode of inhibition against substrate histone ([1]; IC50 versus histone peptide 2 - 100 μM): competitive against the substrate histone
- more activity against p300 HAT than initial lead compound 3 ([1]; relative to compound 3): > 4 ×
- effect on p300 HAT-histone H4 binding (in words) [2]: can dose-dependently disrupt the binding
- inhibition of LSD1 activity at 100 μM (in words) (LSD1 [4]): did not significantly inhibit
- inhibition of PCAF activity at 100 μM (in words) (PCAF): did not significantly inhibit
- acetylation of H3K9 in cells (Kasumi-1 leukemia cells): almost depleted
- acetylation of H3K18 in cells (Kasumi-1 leukemia cells): significantly inhibited
- acetylation of H3K27 in cells (Kasumi-1 leukemia cells): almost depleted

Structure (SMILES): NCCOc1cnc(-c2ccc(Br)cc2)c(-c2ccc(Br)cc2)n1 [Compound 8, 2-((5,6-bis(4-bromophenyl)pyrazin-2-yl)oxy)ethan-1-amine hydrochloride]
- inhibitory activity against p300 HAT (in words) [1]: weak inhibitors
